From ChEMBL document CHEMBL1914381, “New spirocyclic Δ²-isoxazoline derivatives related to selective agonists of α7 neuronal nicotinic acetylcholine receptors” (Eur J Med Chem, 2011)

How the values were obtained:
[1] = target: Neuronal acetylcholine receptor; alpha4/beta2 (Rattus norvegicus, UniProt P09483+P12390); assay: Displacement of [3H]epibatidine from alpha4beta2 nAChR in rat cortical membranes by beta counting relative to acetylcholine; format: cell membranes, Membrane
In short: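 Rat cortex membranes pre-incubated with […] to block α7 sites. Then 30 min r.t. with test compound (10 pM–10 mM), then overnight at 4 °C with 0.075 nM [3H]epibatidine. Nonspecific binding with 100 nM unlabelled epibatidine. Filtered on PEI-soaked GF/C filters and washed; beta counting. Ki fitted from three competition experiments by non-linear least squares; >100 mM when no inhibition up to 100 mM.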

[2] = target: Neuronal acetylcholine receptor subunit alpha-7 (Rattus norvegicus, UniProt Q05941); assay: Displacement of [125I]-alpha-bungarotoxin from alpha7 nAChR in rat cortical membranes by gamma counting; format: cell membranes, Membrane
In short: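 Rat cortex membranes (two rats per experiment, homogenized and centrifuged twice at 60,000g) in Tris-HCl buffer pH 7 with protease inhibitors. Pre-incubated 30 min r.t. with test compound (10 pM–10 mM), then overnight at r.t. with 1 nM [125I]α-bungarotoxin. Nonspecific binding with […]. Filtered on polyethylenimine-soaked GF/C filters; gamma counting. Ki fitted from three competition experiments by non-linear least squares; >100 mM when no inhibition up to 100 mM.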

[3] = target: Neuronal acetylcholine receptor; alpha3/beta4 (Homo sapiens, UniProt P30926+P32297); assay: Displacement of [3H]epibatidine from alpha3beta4 nAChR expressed in human HEK293 cells by beta liquid scintillation counting; format: cell-based
In short: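 HEK 293 cells transiently transfected with α3 and β4 cDNAs by JetPEI and harvested after 48 h. Compound pre-incubated 5 min, then overnight at 4 °C with 0.25 nM [3H]epibatidine in Tris-HCl pH 7 buffer with 2 mg/ml BSA. Nonspecific binding with 100 nM cold epibatidine. Cells washed seven times with ice-cold PBS; liquid scintillation counting.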

[4] = target: Neuronal acetylcholine receptor subunit alpha-7 (Homo sapiens, UniProt P36544); assay: Agonist activity at human alpha7 nAChR expressed in rat GH4C1 cells assessed as maximal electric current amplitude at 1 mM by whole-cell patch clamp electrophysiology assay relative to acetylcholine; format: functional, cell-based; settings: for Activity: GH4-C1
In short: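 GH4C1 cells stably transfected with human α7 subunit; whole-cell patch clamp, holding potential −70 mV, fast gravity-driven perfusion exchanger. Compound applied at 1 mM; current amplitude normalized to that from ACh 1 mM on the same cell. n = 8–12 cells.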

Chain of Neuronal acetylcholine receptor; alpha3/beta4 (P30926 whole entry): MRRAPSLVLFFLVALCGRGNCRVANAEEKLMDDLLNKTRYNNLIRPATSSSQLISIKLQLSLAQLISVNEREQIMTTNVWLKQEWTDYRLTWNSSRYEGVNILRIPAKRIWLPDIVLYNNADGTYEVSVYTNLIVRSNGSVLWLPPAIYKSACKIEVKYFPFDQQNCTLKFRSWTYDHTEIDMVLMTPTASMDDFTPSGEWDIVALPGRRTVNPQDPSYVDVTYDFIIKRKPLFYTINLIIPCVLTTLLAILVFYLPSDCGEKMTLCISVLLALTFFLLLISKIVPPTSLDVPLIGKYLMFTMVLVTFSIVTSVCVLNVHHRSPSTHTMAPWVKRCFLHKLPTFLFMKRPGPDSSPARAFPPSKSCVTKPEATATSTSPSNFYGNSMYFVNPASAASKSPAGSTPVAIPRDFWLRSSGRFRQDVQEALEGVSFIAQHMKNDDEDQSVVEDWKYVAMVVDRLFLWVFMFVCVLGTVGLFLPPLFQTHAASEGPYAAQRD
Chain of Neuronal acetylcholine receptor; alpha3/beta4 (P32297 whole entry): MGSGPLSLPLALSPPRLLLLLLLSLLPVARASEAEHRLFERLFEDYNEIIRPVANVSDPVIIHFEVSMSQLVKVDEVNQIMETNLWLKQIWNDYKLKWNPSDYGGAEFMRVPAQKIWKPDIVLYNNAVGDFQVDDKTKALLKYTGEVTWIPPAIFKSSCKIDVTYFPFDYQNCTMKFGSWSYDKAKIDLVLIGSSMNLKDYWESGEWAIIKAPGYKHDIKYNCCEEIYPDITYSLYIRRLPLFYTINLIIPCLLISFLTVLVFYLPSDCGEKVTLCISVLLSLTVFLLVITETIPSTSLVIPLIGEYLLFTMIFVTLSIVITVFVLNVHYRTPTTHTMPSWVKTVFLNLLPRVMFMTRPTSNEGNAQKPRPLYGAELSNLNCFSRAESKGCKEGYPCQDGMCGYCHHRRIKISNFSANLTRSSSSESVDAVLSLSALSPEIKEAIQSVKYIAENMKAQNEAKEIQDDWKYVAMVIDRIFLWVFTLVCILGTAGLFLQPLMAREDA
Chain of Neuronal acetylcholine receptor subunit alpha-7 (Homo sapiens, UniProt P36544) (P36544 whole entry, the tested form may be a part): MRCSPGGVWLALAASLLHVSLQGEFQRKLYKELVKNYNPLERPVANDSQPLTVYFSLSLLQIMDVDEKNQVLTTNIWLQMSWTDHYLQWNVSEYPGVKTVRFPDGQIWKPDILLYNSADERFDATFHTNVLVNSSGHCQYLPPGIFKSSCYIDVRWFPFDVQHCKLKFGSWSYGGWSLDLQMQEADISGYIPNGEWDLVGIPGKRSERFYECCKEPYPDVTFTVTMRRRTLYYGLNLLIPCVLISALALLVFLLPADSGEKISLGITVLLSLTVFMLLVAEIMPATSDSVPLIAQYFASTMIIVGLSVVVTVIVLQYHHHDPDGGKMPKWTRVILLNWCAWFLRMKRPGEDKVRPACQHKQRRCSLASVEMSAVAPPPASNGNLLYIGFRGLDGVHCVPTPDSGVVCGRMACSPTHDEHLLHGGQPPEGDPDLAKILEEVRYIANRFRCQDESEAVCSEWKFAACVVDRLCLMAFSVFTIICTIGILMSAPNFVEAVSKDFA
Chain of Neuronal acetylcholine receptor; alpha4/beta2 (P09483 whole entry): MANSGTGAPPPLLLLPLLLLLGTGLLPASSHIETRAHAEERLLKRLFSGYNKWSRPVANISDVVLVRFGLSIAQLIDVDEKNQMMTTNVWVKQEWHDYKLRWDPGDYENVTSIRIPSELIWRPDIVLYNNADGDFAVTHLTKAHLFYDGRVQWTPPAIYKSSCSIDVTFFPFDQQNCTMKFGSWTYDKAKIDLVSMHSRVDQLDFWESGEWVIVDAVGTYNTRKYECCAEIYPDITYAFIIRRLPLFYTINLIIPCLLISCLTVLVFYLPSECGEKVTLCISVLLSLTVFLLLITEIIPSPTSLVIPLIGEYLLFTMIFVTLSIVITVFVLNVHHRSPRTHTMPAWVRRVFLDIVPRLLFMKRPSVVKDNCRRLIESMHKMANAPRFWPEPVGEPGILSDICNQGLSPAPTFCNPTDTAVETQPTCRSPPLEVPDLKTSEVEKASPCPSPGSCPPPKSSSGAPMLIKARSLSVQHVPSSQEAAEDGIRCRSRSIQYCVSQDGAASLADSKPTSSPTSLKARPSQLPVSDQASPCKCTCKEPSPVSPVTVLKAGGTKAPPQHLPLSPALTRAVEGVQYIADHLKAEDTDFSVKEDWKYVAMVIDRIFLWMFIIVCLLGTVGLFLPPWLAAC
Chain of Neuronal acetylcholine receptor; alpha4/beta2 (P12390 whole entry): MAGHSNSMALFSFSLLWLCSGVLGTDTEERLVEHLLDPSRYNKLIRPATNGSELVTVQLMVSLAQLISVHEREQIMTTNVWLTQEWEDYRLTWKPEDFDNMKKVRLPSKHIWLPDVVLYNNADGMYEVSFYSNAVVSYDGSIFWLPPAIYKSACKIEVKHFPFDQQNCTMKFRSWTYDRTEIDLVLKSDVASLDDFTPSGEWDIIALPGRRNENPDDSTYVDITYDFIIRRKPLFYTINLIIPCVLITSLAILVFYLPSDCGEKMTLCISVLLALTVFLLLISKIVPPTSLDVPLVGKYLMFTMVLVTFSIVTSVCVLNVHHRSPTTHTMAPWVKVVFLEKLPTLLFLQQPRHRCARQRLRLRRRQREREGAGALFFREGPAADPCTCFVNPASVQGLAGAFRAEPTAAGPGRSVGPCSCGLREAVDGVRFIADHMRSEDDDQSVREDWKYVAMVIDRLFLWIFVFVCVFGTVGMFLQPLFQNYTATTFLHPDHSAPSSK
Chain of Neuronal acetylcholine receptor subunit alpha-7 (Rattus norvegicus, UniProt Q05941) (Q05941 whole entry): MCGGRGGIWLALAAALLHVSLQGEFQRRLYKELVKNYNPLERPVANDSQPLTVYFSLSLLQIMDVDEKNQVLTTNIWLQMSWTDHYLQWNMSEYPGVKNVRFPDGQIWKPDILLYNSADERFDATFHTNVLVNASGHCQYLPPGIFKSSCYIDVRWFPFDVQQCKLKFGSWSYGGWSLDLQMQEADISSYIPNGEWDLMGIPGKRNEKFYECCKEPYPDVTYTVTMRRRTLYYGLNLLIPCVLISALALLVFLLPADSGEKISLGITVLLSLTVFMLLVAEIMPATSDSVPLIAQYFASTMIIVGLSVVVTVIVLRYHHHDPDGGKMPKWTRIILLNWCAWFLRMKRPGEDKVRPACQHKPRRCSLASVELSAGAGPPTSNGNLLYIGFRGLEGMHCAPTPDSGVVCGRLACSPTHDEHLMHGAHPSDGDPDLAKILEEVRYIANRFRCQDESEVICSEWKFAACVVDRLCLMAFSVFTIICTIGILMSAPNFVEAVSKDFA

Row | Structure (SMILES) | Ki [1] [µM] | Ki [2] [µM] | Ki [3] [µM] | Activity [4] [%] | EC50 [4] [µM]
1 | C[N+]12CCC(C1)C1(CC(Br)=NO1)C2 (racemic) | 22 | 6.2 | – | – | –
2 | COC1=NOC2(C1)CN1CCC2C1 (racemic) | 16 | 0.42 | 46 | – | –
3 | c1ccc(C2=NOC3(CCCNC3)C2)cc1 (racemic) | > 100 | 4.5 | 43 | – | –
4 | C[N+]1(C)CCCC2(CC(c3ccccc3)=NO2)C1 (racemic) | > 100 | 0.7 | 6.6 | 26 | –
5 | C[N+]12CCC(C1)C1(CC(c3ccccc3)=NO1)C2 (racemic) | 38 | 5.1 | – | – | –
6 | C[N+]1(C)CCCC2(CC(Br)=NO2)C1 (racemic) | 50 | 3.7 | – | – | –
7 | CN1CCCC2(CC(c3ccccc3)=NO2)C1 (racemic) | > 100 | 30 | – | – | –
8 | C[N+]12CCC(CC1)C1(CC(Br)=NO1)C2 (racemic) | 32.5 | 0.109 | – | – | –
9 | c1ccc(C2=NOC3(C2)CN2CCC3C2)cc1 (racemic) | 53 | 3.6 | 16 | – | –
10 | COC1=NOC2(C1)C[N+]1(C)CCC2C1 (racemic) | 20 | 2.9 | – | – | –
11 | COC1=NOC2(C1)C[N+]1(C)CCC2CC1 (racemic) | 175 | 0.0914 | – | – | –
12 | BrC1=NOC2(C1)CN1CCC2CC1 (racemic) | 0.64 | 0.0135 | – | – | –
13 | BrC1=NOC2(C1)CN1CCC2C1 (racemic) | 5 | 0.23 | 13 | 76 | 84.1
14 | BrC1=NOC2(CCCNC2)C1 (racemic) | 58 | 4.3 | – | – | –
15 | c1ccc(C2=NOC3(C2)CN2CCC3CC2)cc1 (racemic) | 22 | 0.025 | – | – | –
16 | CN1CCCC2(CC(Br)=NO2)C1 (racemic) | 44 | 6.6 | – | – | –
17 | COC1=NOC2(C1)CN1CCC2CC1 (racemic) | 7.9 | 0.0142 | – | – | –
18 | COC1=NOC2(CCCNC2)C1 (racemic) | > 100 | 3.7 | 75 | – | –
19 | COC1=NOC2(CCCN(C)C2)C1 (racemic) | > 100 | 5.5 | 91 | 7 | –
20 | COC1=NOC2(CCC[N+](C)(C)C2)C1 (racemic) | 94 | 13 | – | – | –
